This is an account of results in ChEMBL document CHEMBL4190220, “Withanolides from Aeroponically Grown Physalis peruviana and Their Selective Cytotoxicity to Prostate Cancer and Renal Carcinoma Cells” (J Nat Prod, 2017).

One test deals with LNCaP. Nature of the test: Cytotoxicity against human LNCAP cells assessed as reduction in cell viability after 72 hrs by CellTiter96 AQueous one solution cell proliferation assay. In kind it is functional, cell-based. In a few lines:
(§1)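 MTS viability in RPMI with 5% fetal calf serum, 2.0 mM L-glutamine, nonessential amino acids, 1.0 mM pyruvate, penicillin/streptomycin, 10 mM HEPES and 2-mercaptoethanol. Cells were seeded at 10 000 (LNCaP) or 5000 (others) and grown overnight at 37 °C. Serial dilutions in DMSO went into triplicate wells for 72 h. MTS was read at 490 nm after 2 h. IC50 ± SD from dose–response curves, at least three independent experiments.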

The test system of a further test is CWR22R. Nature of the test: Cytotoxicity against human 22Rv1 cells assessed as reduction in cell viability after 72 hrs by CellTiter96 AQueous one solution cell proliferation assay. It counts as functional, cell-based. Conditions: 22Rv1, 72 h. In a few lines:
as §1

For a further test, the system named is ACHN. Nature of the test: Cytotoxicity against human ACHN cells assessed as reduction in cell viability after 72 hrs by CellTiter96 AQueous one solution cell proliferation assay. In kind it is functional, cell-based. In a few lines:
as §1

A further test deals with M14. Nature of the test: Cytotoxicity against human M14 cells assessed as reduction in cell viability after 72 hrs by CellTiter96 AQueous one solution cell proliferation assay. The note with it: M14, 72 h. In kind it is functional, cell-based. A digest of the protocol: (§2)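 MTS viability in DMEM with 5% fetal calf serum, 2.0 mM L-glutamine, nonessential amino acids, 1.0 mM pyruvate, penicillin/streptomycin, 10 mM HEPES and 2-mercaptoethanol. 5000 cells were grown overnight at 37 °C. Serial DMSO dilutions went into triplicate wells for 72 h. MTS absorbance was read at 490 nm after 2 h. IC50 ± SD from at least three independent dose–response experiments.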

Another test deals with SK-MEL-28. Nature of the test: Cytotoxicity against human SK-MEL-28 cells assessed as reduction in cell viability after 72 hrs by CellTiter96 AQueous one solution cell proliferation assay. It counts as functional, cell-based. The note with it: SK-MEL-28, 72 h. A digest of the protocol:
as §2

A further test has as its system HFF. Nature of the test: Cytotoxicity against HFF cells assessed as reduction in cell viability after 72 hrs by CellTiter96 AQueous one solution cell proliferation assay. Conditions: Homo sapiens. In kind it is cell-based. A digest of the protocol: as §1

For orientation: IC50 means the concentration that gives 50% inhibition.

The structures appear in SMILES notation.

Consider `CC1=C(C)C(=O)O[C@@H]([C@](C)(O)[C@]2(O)CC[C@@]3(O)[C@@H]4[C@@H](O)[C@H]5O[C@]56CC=CC(=O)[C@]6(C)[C@H]4CC[C@]23C)C1`, for which the IC50 in the test on LNCaP is 330 nM; in the test with CWR22R it was 260 nM; in the test on ACHN, greater than 2000 nM; with M14 it was greater than 2000 nM; with SK-MEL-28 it was greater than 2000 nM; with HFF, greater than 2000 nM.

Turning to `CC1=C(C)C(=O)O[C@@H]([C@](C)(O)[C@]2(O)CC[C@@]3(O)[C@@H]4C[C@H]5O[C@]56CC=CC(=O)[C@]6(C)[C@H]4CC[C@]23C)C1` [WITHANOLIDE E], the IC50 in the test on LNCaP is 60 nM; in the test with CWR22R, 70 nM; with ACHN, 460 nM; in the test on M14, greater than 2000 nM; with SK-MEL-28, greater than 2000 nM; in the test with HFF, greater than 2000 nM.

`CC1=C(C)C(=O)O[C@@H]([C@](C)(O)[C@]2(O)CC[C@@]3(O)[C@@H]4CC=C5[C@@H](O)C=CC(=O)[C@]5(C)[C@H]4CC[C@]23C)C1`: the concentration for half-maximal inhibition (IC50) with LNCaP is 110 nM; in the test with CWR22R, 70 nM; in the test on ACHN, 1000 nM; in the test with M14, greater than 2000 nM; in the test on SK-MEL-28, greater than 2000 nM; with HFF, greater than 2000 nM.

With `C[C@H]1C[C@H]([C@](C)(O)[C@]2(O)CC[C@@]3(O)[C@@H]4C[C@H]5O[C@]56CC=CC(=O)[C@]6(C)[C@H]4CC[C@]23C)OC(=O)[C@@H]1C`, the IC50 in the test with LNCaP is 290 nM; with CWR22R it was 210 nM; in the test with ACHN, greater than 2000 nM; with M14, greater than 2000 nM; with SK-MEL-28, greater than 2000 nM; in the test with HFF it was greater than 2000 nM.

`CO[C@H]1C=CC(=O)[C@]2(C)[C@H]3CC[C@]4(C)[C@](O)([C@@](C)(O)[C@H]5CC(C)=C(C)C(=O)O5)CC[C@@]4(O)[C@@H]3C[C@H]3O[C@]132`: the IC50 in the test with LNCaP is 330 nM; in the test on CWR22R, 240 nM; in the test with ACHN, greater than 2000 nM; in the test with M14 it was greater than 2000 nM; in the test with SK-MEL-28 it was greater than 2000 nM; in the test on HFF, greater than 2000 nM.

For `CC1=C(C)[C@H](O)[C@H]([C@](C)(O)[C@]2(O)CC[C@@]3(O)[C@@H]4C[C@H]5O[C@]56CC=CC(=O)[C@]6(C)[C@H]4CC[C@]23C)OC1=O`, the IC50 in the test on LNCaP is greater than 2000 nM; in the test on CWR22R it was 890 nM; in the test on ACHN, greater than 2000 nM; in the test on M14, greater than 2000 nM; in the test with SK-MEL-28, greater than 2000 nM; with HFF, greater than 2000 nM.

`CC1=C(C)C(=O)O[C@@H]([C@](C)(O)[C@]2(O)CC[C@@]3(O)[C@@H]4[C@@H](O)C=C5CC=CC(=O)[C@]5(C)[C@H]4CC[C@]23C)C1`: the IC50 with LNCaP is 330 nM; in the test on CWR22R, 560 nM; with ACHN it was greater than 2000 nM; in the test with M14 it was greater than 2000 nM; in the test with SK-MEL-28, greater than 2000 nM; in the test on HFF it was greater than 2000 nM.

On to `CC1=C(CO)C[C@H]([C@](C)(O)[C@]2(O)CC[C@@]3(O)[C@@H]4CC=C5CC=CC(=O)[C@]5(C)[C@H]4CC[C@]23C)OC1=O`, for which the IC50 in the test with LNCaP is 240 nM; with CWR22R, 210 nM; in the test with ACHN, greater than 2000 nM; with M14 it was greater than 2000 nM; with SK-MEL-28, greater than 2000 nM; in the test on HFF, greater than 2000 nM.

Take `CC1=C(C)C(=O)O[C@@H]([C@](C)(O)[C@]2(O)CC[C@@]3(O)[C@@H]4C[C@H]5O[C@]56[C@@H](O)C=CC(=O)[C@]6(C)[C@H]4CC[C@]23C)C1`: the IC50 with LNCaP was 160 nM; in the test on CWR22R it was 90 nM; with ACHN, greater than 2000 nM; with M14, greater than 2000 nM; with SK-MEL-28, greater than 2000 nM; in the test with HFF, greater than 2000 nM.
